Data from ChEMBL document CHEMBL3992510, “Urea Derivatives of 2-Aryl-benzothiazol-5-amines: A New Class of Potential Drugs for Human African Trypanosomiasis” (J Med Chem, 2017).

Key:
[1] = test system: Trypanosoma brucei brucei; assay: Antitrypanosomal activity against Trypanosoma brucei brucei BF427 assessed as growth inhibition measured after 48 hrs by Alamar blue assay; format: functional; conditions: BF427, 48 h
Procedure, shortened: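 Bloodstream-form parasites in HMI-9 medium are exposed to serial compound dilutions in triplicate. Viability is read with Alamar Blue at 48 h. EC50 and EC90 come from nonlinear regression. Pentamidine isethionate is the control.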

[2] = Drug level in mouse plasma at 5 mg/kg, ip administered as single dose measured at 1 hr post dose by liquid chromatography/tandem mass spectrometric analysis; format: ADME, organism-based
Procedure, shortened: (§1)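 Single ip dose of 5 mg/kg in 5% DMSO/7% Tween 80/3% EtOH in 0.9% saline, three mice per compound (six for one compound). At 1 h, plasma is separated by centrifugation and brain homogenized in acetonitrile. Both are quantified by LC-MS/MS, with brain corrected for 3% v/w blood. Brain/plasma ratio is reported as mean ± SEM.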

[3] = Drug level in mouse brain at 5 mg/kg, ip administered as single dose measured at 1 hr post dose by liquid chromatography/tandem mass spectrometric analysis; format: ADME, organism-based; conditions: read-out: Drug uptake; procedure, shortened: as §1
[4] = Cytotoxicity against human CRL8155 cells assessed as growth inhibition after 48 hrs by Alamar blue assay; format: cell-based; conditions: for EC50: Homo sapiens, CRL8155, 48 h; for EC90: human, crl8155, 48 h
Procedure, shortened: (§2)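 CRL-8155 lymphoblasts or HepG2 hepatocellular carcinoma cells are exposed 48 h to serial compound dilutions in quadruplicate. Growth is read with Alamar Blue, and 50% and 90% inhibitory concentrations come from nonlinear regression. Quinacrine is the control.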

[5] = test system: HepG2; assay: Cytotoxicity against human HepG2 cells assessed as growth inhibition after 48 hrs by Alamar blue assay; format: cell-based; conditions: for EC50: Homo sapiens, HepG2, 48 h; for EC90: human, hepg2, 48 h; procedure, shortened: as §2
[6] = Selectivity index, ratio of EC50 for human HepG2 cells to EC50 for Trypanosoma brucei brucei BF427; format: toxicity; conditions: read-out: Ratio EC50
[7] = Selectivity index, ratio of EC50 for human CRL8155 cells to EC50 for Trypanosoma brucei brucei BF427; format: toxicity; conditions: read-out: Ratio EC50
[8] = test system: Liver; assay: Half life in mouse liver microsomes at 1.5 uM in presence of NADPH by liquid chromatography/tandem mass spectrometric analysis; format: ADME, microsome
[9] = test system: Liver; assay: Half life in human liver microsomes at 1.5 uM in presence of NADPH by liquid chromatography/tandem mass spectrometric analysis; format: ADME, microsome

Row | Structure (SMILES) | EC50 [1] | EC90 [1] | further results
1 | O=C(Nc1ccc2sc(-c3ccccc3)nc2c1)c1nccs1 | 5.86 µM | > 10 µM | –
2 | O=C(Nc1ccc2scnc2c1)N1CCCC1 | > 20 µM | > 20 µM | –
3 | CN(C)C1CCN(C(=O)Nc2ccc3sc(-c4ccc(F)c(F)c4)nc3c2)C1 (centres undefined) | 1.7 µM | 1.95 µM | concentration at 1 h [2]: 780 nM; concentration at 1 h [3]: 3000 nM
4 | CC(C)(Cc1nc(-c2cccc(F)c2)cs1)NC(=O)c1ccccc1 | > 10 µM | > 10 µM | –
5 | O=C(NCCc1nc(-c2cccc(F)c2)cs1)N1CCCc2ccccc21 | 5.95 µM | 14 µM | –
6 | O=C1CCN(C(=O)NCCc2nc(-c3cccc(F)c3)cs2)CC1 | 0.667 µM | 0.813 µM | EC50 [4]: > 50 µM; EC90 [4]: > 50 µM; EC50 [5]: > 50 µM; EC90 [5]: > 50 µM; selectivity ratio [6]: > 75; selectivity ratio [7]: > 75
7 | N=C(N)c1ccc(OCCCCCOc2ccc(C(=N)N)cc2)cc1 | 0.00105 µM | 0.00354 µM | EC50 [4]: 45.4 µM; EC90 [4]: > 100 µM; EC50 [5]: > 100 µM; EC90 [5]: > 100 µM; selectivity ratio [6]: > 93000; selectivity ratio [7]: > 43200
8 | CC(C)(Cc1csc(-c2ccccc2)n1)NC(=O)N1CCCCCC1 | > 10 µM | > 10 µM | –
9 | O=C(Nc1ccc2sc(-c3ccc(F)cc3)nc2c1)N1CCCCC1 | 0.427 µM | 0.737 µM | EC50 [4]: > 50 µM; EC90 [4]: > 50 µM; EC50 [5]: > 50 µM; EC90 [5]: > 50 µM; selectivity ratio [6]: > 117; selectivity ratio [7]: > 117
10 | O=C(Nc1ccc2nc(-c3ccc(F)c(F)c3)sc2c1)N1CCC(F)C1 (centres undefined) | > 20 µM | > 20 µM | –
11 | O=C(Nc1ccc2sc(-c3ccccc3)nc2c1)N1CC=CCC1 | 1.12 µM | 1.35 µM | –
12 | O=C(Nc1ccc2sc(-c3ccccc3F)nc2c1)N1CCCCC1 | 0.935 µM | 1.14 µM | EC50 [4]: > 50 µM; EC90 [4]: > 50 µM; EC50 [5]: > 50 µM; EC90 [5]: > 50 µM; selectivity ratio [6]: > 53; selectivity ratio [7]: > 53
13 | CC(C)(Cc1csc(-c2ccccc2)n1)NC(=O)N1CCCC1 | > 10 µM | > 10 µM | –
14 | O=C(Nc1nc2ccc(-c3ccc(F)c(F)c3)cc2s1)N1CCC(F)C1 (centres undefined) | 2.23 µM | > 20 µM | –
15 | CC(C)(CNC(=O)c1ccccc1)c1nc(-c2ccccc2)cs1 | > 10 µM | > 10 µM | –
16 | O=C(Nc1ccc2sc(-c3ccccc3F)nc2c1)N1CCCC1 | 0.983 µM | 1.24 µM | EC50 [4]: > 50 µM; EC90 [4]: > 50 µM; EC50 [5]: > 50 µM; EC90 [5]: > 50 µM; selectivity ratio [6]: > 51; selectivity ratio [7]: > 51
17 | CC(C)(Cc1nc(-c2ccccc2)cs1)NC(=O)c1ccccc1 | > 10 µM | > 10 µM | –
18 | O=C(Nc1ccc2sc(-c3ccc(F)c(F)c3)nc2c1)N1CCC(F)(F)CC1 | 2.98 µM | 4.17 µM | –
19 | O=C(Nc1ccc2sc(-c3cccc(F)c3)nc2c1)c1ccccc1 | 1.78 µM | 3.62 µM | –
20 | COC1CCN(C(=O)Nc2ccc3sc(-c4ccc(F)c(F)c4)nc3c2)C1 (centres undefined) | 3.05 µM | 4.59 µM | –
21 | O=C(Nc1ccc2sc(-c3ccccc3)nc2c1)c1cscn1 | > 10 µM | > 10 µM | –
22 | O=C(Nc1ccc2sc(-c3ccc(F)cc3)nc2c1)c1ccccc1 | 1.92 µM | 3 µM | –
23 | O=C(Nc1ccc2sc(-c3ccc(F)c(F)c3)nc2c1)N1CCC(O)C1 (centres undefined) | 7.68 µM | 13.6 µM | –

Row | Structure (SMILES) | EC50 [1] | EC90 [1] | further results
24 | COc1ccc2c(c1)[C@]13CCCC[C@@H]1[C@H](C2)N(C)CC3 [DEXTROMETHORPHAN] | – | – | t1/2 [8]: 7.79 min; t1/2 [9]: 39.15 min
25 | O=C(Nc1ccc2oc(-c3ccccc3)nc2c1)c1ccccc1 | > 10 µM | > 10 µM | t1/2 [8]: 17 min; t1/2 [9]: 60 min
26 | N#CC1CCN(C(=O)Nc2ccc3sc(-c4ccc(F)c(F)c4)nc3c2)C1 (centres undefined) | 2.85 µM | 4.67 µM | –
27 | NC1CCN(C(=O)Nc2ccc3sc(-c4ccc(F)c(F)c4)nc3c2)C1 (centres undefined) | 2.32 µM | 2.72 µM | –
28 | O=C(Nc1ccc2sc(-c3ccc(F)c(F)c3)nc2c1)N1CCC(C(F)(F)F)C1 (centres undefined) | 1.69 µM | 4.88 µM | concentration at 1 h [2]: 4150 nM; concentration at 1 h [3]: 1970 nM
29 | Cc1nc2cc(NC(=O)N3CCCC3)ccc2s1 | > 20 µM | > 20 µM | –
30 | O=C(Nc1nc2cc(-c3ccc(F)c(F)c3)ccc2s1)N1CCC(F)C1 (centres undefined) | 2.64 µM | 5.28 µM | –
31 | O=C(Nc1ccc2sc(-c3cccc(F)c3)nc2c1)N1CCN(C(=O)Nc2ccc3sc(-c4cccc(F)c4)nc3c2)CC1 | > 20 µM | > 20 µM | –
32 | O=C(Nc1ccc2sc(-c3cccc(F)c3)nc2c1)N1CCCCC1 | 0.174 µM | 0.602 µM | t1/2 [8]: 11 min; t1/2 [9]: 8.9 min; EC50 [4]: > 50 µM; EC90 [4]: > 50 µM; EC50 [5]: > 50 µM; EC90 [5]: > 50 µM; selectivity ratio [6]: > 287; selectivity ratio [7]: > 287
33 | O=C(Nc1ccc2[nH]c(-c3ccccc3)nc2c1)c1ccccc1 | > 10 µM | > 10 µM | –
34 | C[C@@H]1CCC[C@H](C)N1C(=O)NCCc1nc(-c2cccc(F)c2)cs1 | 0.399 µM | 0.564 µM | EC50 [4]: > 50 µM; EC90 [4]: > 50 µM; EC50 [5]: > 50 µM; EC90 [5]: > 50 µM; selectivity ratio [6]: > 125; selectivity ratio [7]: > 125
35 | CC(C)(Cc1csc(-c2ccccc2)n1)NC(=O)c1ccccc1 | > 10 µM | > 10 µM | –
36 | O=C(Nc1ccc2sc(-c3ccc(F)cc3F)nc2c1)N1CCCC1 | 0.929 µM | 1.48 µM | –
37 | CN1CCN(C(=O)Nc2ccc3sc(-c4cccc(F)c4)nc3c2)CC1 | 3.15 µM | 7.55 µM | –
38 | O=C(Nc1ccc2sc(-c3ccc(F)cc3)nc2c1)N1CCCC1 | 0.375 µM | 0.895 µM | EC50 [4]: > 50 µM; EC90 [4]: > 50 µM; EC50 [5]: > 50 µM; EC90 [5]: > 50 µM; selectivity ratio [6]: > 133; selectivity ratio [7]: > 133
39 | O=C(Nc1ccc2sc(-c3ccccc3)nc2c1)c1ccsc1 | 1.57 µM | 2.49 µM | –
40 | O=C(Nc1ccc2sc(-c3ccccc3)nc2c1)c1cccs1 | 0.882 µM | 2.13 µM | EC50 [4]: > 50 µM; EC90 [4]: > 50 µM; EC50 [5]: > 50 µM; EC90 [5]: > 50 µM; selectivity ratio [6]: > 57; selectivity ratio [7]: > 57
41 | CCN(CC)CCCC(C)Nc1c2ccc(Cl)cc2nc2ccc(OC)cc12 (centres undefined) [QUINACRINE] | – | – | EC50 [4]: 4.23 µM; EC90 [4]: 9.94 µM; EC50 [5]: 10.4 µM; EC90 [5]: 18.2 µM
42 | O=C(Nc1ccc2sc(-c3ccccc3)nc2c1)N1CCSC1 | 1.24 µM | 2.38 µM | –
43 | O=C(NCCc1nc(-c2cccc(F)c2)cs1)N1CCc2ccccc2C1 | 9.76 µM | 13.8 µM | –
44 | O=C(NCCc1nc(-c2ccccc2)cs1)N1CCCCCC1 | 0.11 µM | 0.236 µM | –
45 | C[C@]12CC[C@H]3[C@@H](CCC4=CC(=O)CC[C@@]43C)[C@@H]1CC[C@@H]2O [TESTOSTERONE] | – | – | t1/2 [8]: 5.26 min; t1/2 [9]: 22.7 min
